Data set [1] has as its system Trypanosoma brucei brucei. Put plainly: Trypanocidal activity against Trypanosoma brucei brucei assessed as reduction in intracellular ATP production incubated for 72 hrs by CellTiter-Glo luminescent cell viability assay. The format is functional, organism-based. A digest of the protocol: (§1)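 Bloodstream trypanosomes in 96-well culture were exposed to compound in 5-fold serial dilutions from 25 µg/mL to 1.6 ng/mL for 72 h. Seeding and temperature: T. b. brucei, T. b. gambiense and T. b. rhodesiense at 5×10^3 cells/mL and 37 °C; T. evansi at 1×10^4 cells/mL and 37 °C; T. congolense at 2×10^5 cells/mL and 33 °C. Viability was read as intracellular ATP by CellTiter-Glo luminescence. Three replicates; IC50 calculated.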

The test system of data set [2] is Trypanosoma brucei gambiense. Briefly: Trypanocidal activity against Trypanosoma brucei gambiense assessed as reduction in intracellular ATP production incubated for 72 hrs by CellTiter-Glo luminescent cell viability assay. The format is functional, organism-based. In outline:
as §1

The test system of data set [3] is Trypanosoma brucei rhodesiense. Put plainly: Trypanocidal activity against Trypanosoma brucei rhodesiense assessed as reduction in intracellular ATP production incubated for 72 hrs by CellTiter-Glo luminescent cell viability assay. The format is functional, organism-based. In outline: as §1
For a further data set, the system named is Trypanosoma congolense. Briefly: Trypanocidal activity against Trypanosoma congolense assessed as reduction in intracellular ATP production incubated for 72 hrs by CellTiter-Glo luminescent cell viability assay. In kind it is functional, organism-based. In outline: as §1
Another data set deals with Trypanosoma evansi. Put plainly: Trypanocidal activity against Trypanosoma evansi assessed as reduction in intracellular ATP production incubated for 72 hrs by CellTiter-Glo luminescent cell viability assay. In kind it is functional, organism-based. In outline:
as §1

The next data set has as its system MDBK cells (Bos taurus). Briefly: Cytotoxicity against bovine MDBK cells assessed as reduction in cell viability incubated for 72 hrs by CCK8 assay.
Data set [4] is described as follows: Selectivity index, ratio of IC50 for cytotoxicity against bovine MDBK cells to IC50 for Trypanocidal activity against Trypanosoma evansi.
Data set [5] can be described thus: Selectivity index, ratio of IC50 for cytotoxicity against bovine MDBK cells to IC50 for Trypanocidal activity against Trypanosoma congolense.
Data set [6] can be described thus: Selectivity index, ratio of IC50 for cytotoxicity against bovine MDBK cells to IC50 for Trypanocidal activity against Trypanosoma brucei brucei. Conditions: cattle.
Data set [7] can be described thus: Selectivity index, ratio of IC50 for cytotoxicity against bovine MDBK cells to IC50 for Trypanocidal activity against Trypanosoma brucei gambiense. Conditions: cattle.
Data set [8] in a line: Selectivity index, ratio of IC50 for cytotoxicity against bovine MDBK cells to IC50 for Trypanocidal activity against Trypanosoma brucei rhodesiense.

Molecules are shown by their SMILES.

In the case of `COc1cccc(-c2ncc(-c3ccccc3OC)o2)c1`, the IC50 in data set [1] is > 88.9 µM; in [2] it was > 88.9 µM; in data set [3], > 88.9 µM; in the data set on Trypanosoma congolense, 6.7 µM; in the data set with Trypanosoma evansi, > 88.9 µM; in the data set with MDBK cells (Bos taurus), 161 µM. The selectivity ratio in data set [4] is < 1.8; in [5] it was 24; in [6] it was < 1.8; in [7] it was < 1.8; in [8] it was < 1.8.

As for `CCCOc1ccccc1-c1cnc(-c2cccc(OC)c2OC)o1`, the IC50 in [1] was 20.3 µM; in data set [2] it was 28.2 µM; in data set [3] it was 27.1 µM; in the data set with Trypanosoma congolense, 7.6 µM; with Trypanosoma evansi, 28.4 µM; with MDBK cells (Bos taurus) it was > 295 µM. The selectivity ratio in data set [4] is > 10; in data set [5] it was > 39; in data set [6], > 15; in data set [7], > 10; in [8], > 11.

As to `COc1ccccc1-c1cnc(-c2c(OC)cccc2OC)o1`, the half-maximal inhibitory concentration (IC50) is 19.7 µM in data set [1]; 24.6 µM in [2]; 18.4 µM in [3]; 5.3 µM in the data set with Trypanosoma congolense; 21.7 µM in the data set with Trypanosoma evansi; 37.6 µM in the data set with MDBK cells (Bos taurus). Moreover, the selectivity ratio in [4] came out at 1.7; in data set [5] it was 7.1; in data set [6] it was 1.9; in data set [7] it was 1.5; in data set [8], 2.

In the case of `COc1ccccc1-c1nnc(-c2cccc(OC)c2OC)s1`, the half-inhibitory concentration (IC50) was 29.8 µM in data set [1]; 22.1 µM in data set [2]; 27.2 µM in data set [3]; 3.8 µM with Trypanosoma congolense; 28.1 µM in the data set with Trypanosoma evansi; > 305 µM in the data set on MDBK cells (Bos taurus). Further, the selectivity ratio was > 11 in data set [4]; > 80 in [5]; > 10 in [6]; > 14 in data set [7]; > 11 in data set [8].

`COc1cccc(-c2ncc(-c3ccccc3N)o2)c1OC`: the IC50 in [1] worked out at 59.8 µM; in data set [2], 46.2 µM; in data set [3], 62.1 µM; with Trypanosoma congolense it was 9.1 µM; in the data set on Trypanosoma evansi it was 105 µM; in the data set on MDBK cells (Bos taurus), 47.6 µM. Further, the selectivity ratio in data set [4] was determined as 0.45; in data set [5] it was 5.2; in data set [6], 0.8; in data set [7] it was 1; in [8], 0.77.

For the compound `Oc1ccc(O)c(-c2cnc(-c3cc(O)ccc3O)o2)c1`, the IC50 in data set [1] amounted to 54.7 µM; in data set [2], 78.3 µM; in [3], 72.1 µM; in the data set on Trypanosoma congolense it was 8.6 µM; in the data set on Trypanosoma evansi it was 44.4 µM; in the data set on MDBK cells (Bos taurus), 22.7 µM. The selectivity ratio worked out at 0.51 in data set [4]; 2.6 in [5]; 0.41 in [6]; 0.29 in [7]; 0.31 in [8].

For the compound `Oc1ccccc1-c1cnc(-c2cccc(O)c2O)o1`, the IC50 was 9.1 µM in [1]; 13.5 µM in [2]; 2.8 µM in [3]; 1.1 µM in the data set on Trypanosoma congolense; 4.7 µM in the data set with Trypanosoma evansi; 7 µM in the data set on MDBK cells (Bos taurus). Further, the selectivity ratio was found to be 1.5 in data set [4]; 6.3 in data set [5]; 0.77 in data set [6]; 0.52 in data set [7]; 2.5 in data set [8].

As for `Oc1ccccc1-c1cnc(-c2cccc(O)c2O)s1`, the IC50 turned out to be 7.7 µM in data set [1]; 8.2 µM in data set [2]; 7.8 µM in [3]; 2.3 µM in the data set with Trypanosoma congolense; 4 µM with Trypanosoma evansi; 20 µM with MDBK cells (Bos taurus). Further, the selectivity ratio is 5 in data set [4]; 8.8 in data set [5]; 2.6 in data set [6]; 2.4 in [7]; 2.6 in data set [8].

For `COCOc1ccccc1-c1cnc(-c2cccc(OC)c2OC)o1`, the IC50 in [1] was 21.5 µM; in [2], 19.6 µM; in data set [3], 26.2 µM; with Trypanosoma congolense it was 3.9 µM; with Trypanosoma evansi, 25.8 µM; with MDBK cells (Bos taurus), 82.2 µM. The selectivity ratio in [4] was 3.2; in [5] it was 21; in [6], 3.8; in [7], 4.2; in data set [8] it was 3.1.

As to `COc1cccc(-c2ncc(-c3ccccc3[N+](=O)[O-])o2)c1OC`, the concentration for half-maximal inhibition (IC50) in data set [1] is 49.6 µM; in data set [2] it was 63.4 µM; in data set [3], 56.4 µM; in the data set with Trypanosoma congolense, 8.4 µM; in the data set on Trypanosoma evansi it was 49 µM; with MDBK cells (Bos taurus) it was > 306 µM. The selectivity ratio is > 6.3 in data set [4]; > 36 in data set [5]; > 6.2 in [6]; > 4.8 in data set [7]; > 5.4 in data set [8].

On to `COc1cccc(-c2cnc(-c3cccc(OC)c3OC)o2)c1`, for which the IC50 in data set [1] is 76 µM; in [2], 73.9 µM; in [3], 76.1 µM; in the data set on Trypanosoma congolense it was 10.3 µM; in the data set on Trypanosoma evansi, 68.2 µM; in the data set with MDBK cells (Bos taurus) it was 96.3 µM. Moreover, the selectivity ratio in data set [4] was found to be 1.4; in [5] it was 9.3; in [6], 1.3; in data set [7], 1.3; in [8], 1.3.

On to `COc1ccc(-c2ncc(-c3ccccc3OC)o2)c(OC)c1`, for which the IC50 was found to be 75.3 µM in data set [1]; 35.8 µM in data set [2]; 59.2 µM in data set [3]; 15.3 µM in the data set on Trypanosoma congolense; 65.1 µM in the data set with Trypanosoma evansi; 59.5 µM with MDBK cells (Bos taurus). For the same compound, the selectivity ratio in data set [4] stood at 0.91; in [5] it was 3.9; in data set [6], 0.79; in [7], 1.7; in data set [8], 1.

Turning to `Oc1ccc(O)c(-c2cnc(-c3ccccc3)o2)c1`, the IC50 turned out to be 20.6 µM in [1]; 17.8 µM in data set [2]; 18.1 µM in data set [3]; 4.7 µM in the data set with Trypanosoma congolense; 12.2 µM with Trypanosoma evansi; 7.5 µM in the data set with MDBK cells (Bos taurus). Further, the selectivity ratio in data set [4] is 0.61; in [5], 1.6; in [6], 0.36; in [7] it was 0.42; in data set [8], 0.42.

Consider `COc1ccccc1-c1coc(-c2cccc(OC)c2OC)n1`, for which the IC50 in data set [1] is 38.1 µM; in data set [2], 38.7 µM; in [3], 31.6 µM; in the data set on Trypanosoma congolense it was 9.4 µM; with Trypanosoma evansi, 37.9 µM; with MDBK cells (Bos taurus), > 321 µM. In addition, the selectivity ratio was > 8.5 in data set [4]; > 34 in data set [5]; > 8.4 in [6]; > 8.3 in [7]; > 10 in [8].

These data come from ChEMBL document CHEMBL4811303, “Synthesis and evaluation of trypanocidal activity of derivatives of naturally occurring 2,5-diphenyloxazoles” (Bioorg Med Chem, 2021).
